Data on 3 compounds can be found in PMC2907921 (Cancer cell, 2010).

One assay concerns COX-1 and COX-2. Description: COX Fluorescent Activity Assay. The format is biochemical.
A further assay concerns the target T1, RXRα LBD (Homo sapiens, UniProt P19793).
T1 sequence (P19793 227-458 limits assumed): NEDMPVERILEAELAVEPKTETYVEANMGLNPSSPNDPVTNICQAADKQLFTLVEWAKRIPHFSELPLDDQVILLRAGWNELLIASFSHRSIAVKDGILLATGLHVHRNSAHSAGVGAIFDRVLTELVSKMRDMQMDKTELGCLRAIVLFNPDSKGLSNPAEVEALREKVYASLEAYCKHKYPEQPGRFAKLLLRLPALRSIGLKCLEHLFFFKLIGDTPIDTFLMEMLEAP
Description: Competition ligand-binding assay with [3H]9-cis-RA. The conditions noted are these: Sulindac analogs. In a few lines: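 Competitive binding: RXR ligand-binding domain incubated with [3H]-9-cis-RA, with or without unlabeled 9-cis-RA or test compound. Bound radioligand was quantified by liquid scintillation counting.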

The subject of the next assay is AKT activation. Kind of assay: AKT activation by immunoblotting. The format is cell-based. Conditions: 50 μM. The procedure, abridged: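 Immunoblot for Ser473-phospho-AKT. Cells were serum-starved overnight and exposed to 100 μM test compound for 1 hr. In TNFα arms, cells were pretreated with compound (100 μM in A549, 50 μM in PC3) for 1 hr and then given TNFα 10 ng/ml for 30 min. Some cells were transfected with RXRα, RARγ or control siRNA for 48 hr beforehand. Compound was dissolved in DMSO.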
For orientation: Immunoblotting shows a protein as a band on a membrane.

For another assay, the target named is T2, tRXRα/p85α interaction (Homo sapiens, UniProt P19793).
T2 sequence (P19793 81-462 limits assumed): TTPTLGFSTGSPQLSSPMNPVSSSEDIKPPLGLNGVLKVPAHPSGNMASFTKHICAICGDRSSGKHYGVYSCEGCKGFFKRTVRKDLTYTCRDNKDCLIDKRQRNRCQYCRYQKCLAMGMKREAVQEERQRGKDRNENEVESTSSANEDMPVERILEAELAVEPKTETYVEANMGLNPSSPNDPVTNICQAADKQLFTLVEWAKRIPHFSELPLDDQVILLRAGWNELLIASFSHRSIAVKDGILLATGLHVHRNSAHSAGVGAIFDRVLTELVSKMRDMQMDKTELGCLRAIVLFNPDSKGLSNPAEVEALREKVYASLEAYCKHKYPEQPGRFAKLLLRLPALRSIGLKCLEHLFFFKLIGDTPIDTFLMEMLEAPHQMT
Kind of assay: tRXRα/p85α interaction by co-immunoprecipitation. Conditions: A549 cells, 50 μM, absence or presence of TNFα. The format is cell-based. The procedure, abridged:
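Two co-immunoprecipitation set-ups in A549 cells. (a) Endogenous protein: cells received TNFα 10 ng/ml and/or 100 μM test compound for 30 min, then were immunoprecipitated with the C-terminal ΔN197 RXRα antibody and blotted for p85α. (b) Transfected Flag-p85α and Myc-RXRα/Δ80: cells were pretreated with 50 μM compound for 1 hr, then given TNFα for 30 min, and immunoprecipitated with anti-Flag.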

The subject of another assay is RXRα/Δ80 tumor. Description: RXRα/Δ80 tumor growth in nude mice. The format is in vivo, Nude mice (BALB/c). Conditions: 60 mg/kg intraperitoneally, two weeks.
For assay [1], the system named is prostaglandin E2 (PGE2) production, A549 cells. Description: Prostaglandin E2 production. Format: cell-based. In a few lines: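 A549 cells were stimulated with TNFα 10 ng/ml for 24 hr, then exposed to test compound for 30 min. PGE2 was measured by enzyme immunoassay kit and expressed as the ratio of PGE2 with compound to PGE2 with vehicle.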
In assay [2] the test system is HeLa/RXRα/1–134 and RXRα/Δ80 cells. Kind of assay: Colony formation. Format: cell-based. Conditions: 25 μM. In a few lines:
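Clonogenic survival of HeLa stably expressing RXRα/1–134, and of SW480 or HCT116 stably expressing GFP-RXRα/Δ80. Cells were grown in 6-well plates for 5 days, then exposed to 25 μM test compound in 0.5% serum medium for 3 days. Colonies were fixed with 4% paraformaldehyde and stained with 0.1% crystal violet.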

In assay [3] the test system is cancer cell lines (HepG2, ZR-75-1). Description: PARP cleavage and caspase-8 activation by immunoblotting. The format is cell-based. In a few lines: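 Immunoblot for PARP cleavage and cleaved caspase-8 (p43/p41). ZR-75-1 cells were exposed to TNFα and/or test compound (50 or 75 μM) for 6 hr. HepG2 cells in 1% FBS medium received TNFα 10 ng/ml and/or 75 μM compound for 4 hr. Some cells were pretreated with 1 μM SR11237 for 1 hr.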

The next assay has as its system COX. Conditions: ref Haanen, 2001; cited from earlier work.

With `CC1=C(CC(=O)O)c2cc(F)ccc2/C1=C\c1ccc(C(C)C)cc1` [K-80003], the “Inhibition of COX activities” value in the assay on COX-1 and COX-2 is listed as “no detectable inhibition”. Also, the RXRα-binding activity entry on RXRα LBD is listed as “most potent”. Also, in the assay with AKT activation, the “Inhibition of RA- and TNFα-induced AKT activation, compared with Sulindac” value was “much more effective than Sulindac”. The “Interaction of RXRα/Δ80 with p85α, compared with Sulindac” value at tRXRα/p85α interaction is given as “more potently inhibited”. The “Inhibition of RXRα/Δ80 tumor growth, compared with Sulindac” value with RXRα/Δ80 tumor is reported as “much more potent inhibitory effect than Sulindac”. Further, in assay [1], the “Inhibition of constitutive and TNFα or IL-1β-induced PGE2 production” value is recorded as “failed to inhibit”. In assay [2], the Colony formation result was “almost completely suppressed”. Besides, in assay [3] (ZR-75-1 cells, K-80003 50 μM, Sulindac 75 μM, 6 hr), the “PARP cleavage with TNFα, compared with Sulindac” value is listed as “more effective than Sulindac”. Also, the “PARP cleavage and caspase-8 activation, with TNFα” value in assay [3] (various cancer cell lines) was “synergistically induced PARP cleavage and caspase-8 activation”.

For `CC1=C(CC(=O)O)c2cc(F)ccc2/C1=C\c1ccc(S(C)(=O)=O)cc1` [sulindac sulfone], the COX-inhibiting activity entry with COX is given as “no COX-inhibiting activity”.

In the case of `CC1=C(CC(=O)O)c2cc(F)ccc2/C1=C/c1ccc([S+](C)[O-])cc1` (centres unmarked) [sulindac sulfoxide], the COX-inhibiting activity result with COX is reported as “no COX-inhibiting activity”.
